Assay results as given in ChEMBL document CHEMBL5724801, “EUbOPEN Chemogenomics Library - Multiplex” (2024).
Values joined by “and” are separate entries in the source; they are usually repeats but may differ in a detail not shown here. Identical values can stand only once.

Test system: Fibroblast
Assay: Multiplex assay against human fibroblast
Assay type: toxicity, cell-based
Method in brief: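 Phenotypes for tubulin, mitochondrial mass and membrane permeability are expressed as per cents of healthy-nucleus cells. Cells were stained live at seeding with Hoechst33342, BioTracker Green Microtubule Cytoskeleton Dye, MitoTracker Red and Annexin V Alexa Fluor 680, then imaged after compound addition on a CQ1 microscope at 37°C and 5% CO2. Machine-learning gating in CellPathfinder separated Hoechst high-intensity objects from normal cells, divided normal cells by nuclear state (healthy, pyknosed, fragmented) and divided pyknosed cells into mitotic or apoptotic.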

[1] = 12 h, 1 µM, compound concentration 1 uM
[2] = 12 h, 10 µM, compound concentration 10 uM
[3] = 24 h, 1 µM, compound concentration 1 uM
[4] = 24 h, 10 µM, compound concentration 10 uM
[5] = 48 h, 1 µM, compound concentration 1 uM
[6] = 48 h, 10 µM, compound concentration 10 uM

CN1CCN(c2cc(-c3ccccc3)nc(N)n2)CC1
Population Apoptotic (%) [1]: 47% and 37% | Population Fragmented Nuclei (%) [1]: 15% and 28% | Population Healthy Nuclei (%) [1]: 68% and 45% | Population Hoechst High Intensity Objects (%) [1]: 2% and 5% | Population Membrane Permeable-Phenotype (%) [1]: 1% and 11% | Population Mitochondria Different-Phenotype (%) [1]: 10% and 11% | Population Mitotic Cells (%) [1]: 52% and 62% | Population Normal (%) [1]: 97% and 94% | Population Pyknosed Nuclei (%) [1]: 15% and 26% | Population Tubulin-Different-Phenotype (%) [1]: 25% and 66% | Total Cell Count [1]: 135 and 97 | Population Apoptotic (%) [2]: 48% and 36% | Population Fragmented Nuclei (%) [2]: 16% and 40% | Population Healthy Nuclei (%) [2]: 67% and 36% | Population Hoechst High Intensity Objects (%) [2]: 2% and 7% | Population Membrane Permeable-Phenotype (%) [2]: 0% and 10% | Population Mitochondria Different-Phenotype (%) [2]: 6% and 12% | Population Mitotic Cells (%) [2]: 51% and 64% | Population Normal (%) [2]: 97% and 92% | Population Pyknosed Nuclei (%) [2]: 15% and 22% | Population Tubulin-Different-Phenotype (%) [2]: 44% and 67% | Total Cell Count [2]: 216 and 118 | Population Apoptotic (%) [3]: 75% and 47% | Population Fragmented Nuclei (%) [3]: 17% and 36% | Population Healthy Nuclei (%) [3]: 65% and 44% | Population Hoechst High Intensity Objects (%) [3]: 2% | Population Membrane Permeable-Phenotype (%) [3]: 1% and 8% | Population Mitochondria Different-Phenotype (%) [3]: 3% and 8% | Population Mitotic Cells (%) [3]: 25% and 52% | Population Normal (%) [3]: 97% | Population Pyknosed Nuclei (%) [3]: 16% and 18% | Population Tubulin-Different-Phenotype (%) [3]: 19% and 50% | Total Cell Count [3]: 145 and 106 | Population Apoptotic (%) [4]: 41% and 29% | Population Fragmented Nuclei (%) [4]: 12% and 33% | Population Healthy Nuclei (%) [4]: 70% and 43% | Population Hoechst High Intensity Objects (%) [4]: 2% | Population Membrane Permeable-Phenotype (%) [4]: 1% and 4% | Population Mitochondria Different-Phenotype (%) [4]: 6% | Population Mitotic Cells (%) [4]: 58% and 70% | Population Normal (%) [4]: 97% | Population Pyknosed Nuclei (%) [4]: 17% and 23% | Population Tubulin-Different-Phenotype (%) [4]: 41% and 64% | Total Cell Count [4]: 213 and 107 | Population Apoptotic (%) [5]: 70% and 50% | Population Fragmented Nuclei (%) [5]: 22% and 36% | Population Healthy Nuclei (%) [5]: 62% and 49% | Population Hoechst High Intensity Objects (%) [5]: 2% and 3% | Population Membrane Permeable-Phenotype (%) [5]: 0% and 2% | Population Mitochondria Different-Phenotype (%) [5]: 2% and 6% | Population Mitotic Cells (%) [5]: 30% and 50% | Population Normal (%) [5]: 97% and 96% | Population Pyknosed Nuclei (%) [5]: 15% and 14% | Population Tubulin-Different-Phenotype (%) [5]: 20% and 54% | Total Cell Count [5]: 137 and 101 | Population Apoptotic (%) [6]: 40% and 66% | Population Fragmented Nuclei (%) [6]: 26% and 50% | Population Healthy Nuclei (%) [6]: 58% and 39% | Population Hoechst High Intensity Objects (%) [6]: 3% | Population Membrane Permeable-Phenotype (%) [6]: 0% and 9% | Population Mitochondria Different-Phenotype (%) [6]: 0% and 9% | Population Mitotic Cells (%) [6]: 59% and 33% | Population Normal (%) [6]: 96% | Population Pyknosed Nuclei (%) [6]: 14% and 10% | Population Tubulin-Different-Phenotype (%) [6]: 31% and 60% | Total Cell Count [6]: 227 and 114

COc1cc(/C=C(\C#N)C(=O)Nc2nnc(C(F)(F)F)s2)ccc1OCc1ccc(C(F)(F)F)cc1C(F)(F)F
Population Healthy Nuclei (%) [1]: 58.16% and 84.16% | Population Hoechst High Intensity Objects (%) [1]: 0% | Population Membrane Permeable-Phenotype (%) [1]: 2.63% and 2.94% | Population Mitochondria Different-Phenotype (%) [1]: 3.51% and 3.53% | Population Mitotic Cells (%) [1]: 97.5% and 65% | Population Normal (%) [1]: 100% | Population Pyknosed Nuclei (%) [1]: 20.41% and 9.9% | Population Tubulin-Different-Phenotype (%) [1]: 14.04% and 8.24% | Total Cell Count [1]: 196 and 202 | Population Apoptotic (%) [2]: 13.04% and 12.12% | Population Fragmented Nuclei (%) [2]: 7.14% and 5.21% | Population Healthy Nuclei (%) [2]: 67.58% and 79.15% | Population Hoechst High Intensity Objects (%) [2]: 0% | Population Membrane Permeable-Phenotype (%) [2]: 4.07% and 1.2% | Population Mitochondria Different-Phenotype (%) [2]: 8.13% and 4.79% | Population Mitotic Cells (%) [2]: 86.96% and 87.88% | Population Normal (%) [2]: 100% | Population Pyknosed Nuclei (%) [2]: 25.27% and 15.64% | Population Tubulin-Different-Phenotype (%) [2]: 7.32% and 18.56% | Total Cell Count [2]: 182 and 211 | Population Apoptotic (%) [3]: 9.09% and 25% | Population Fragmented Nuclei (%) [3]: 17.05% and 6.05% | Population Healthy Nuclei (%) [3]: 67.74% and 86.51% | Population Hoechst High Intensity Objects (%) [3]: 0% | Population Membrane Permeable-Phenotype (%) [3]: 5.44% and 3.23% | Population Mitochondria Different-Phenotype (%) [3]: 4.76% and 1.61% | Population Mitotic Cells (%) [3]: 90.91% and 75% | Population Normal (%) [3]: 100% | Population Pyknosed Nuclei (%) [3]: 15.21% and 7.44% | Population Tubulin-Different-Phenotype (%) [3]: 14.97% and 9.14% | Total Cell Count [3]: 217 and 215 | Population Apoptotic (%) [4]: 9.09% and 23.53% | Population Fragmented Nuclei (%) [4]: 4.46% and 6.64% | Population Healthy Nuclei (%) [4]: 79.21% and 85.31% | Population Hoechst High Intensity Objects (%) [4]: 0% | Population Membrane Permeable-Phenotype (%) [4]: 3.75% and 3.33% | Population Mitochondria Different-Phenotype (%) [4]: 7.5% and 5% | Population Mitotic Cells (%) [4]: 90.91% and 76.47% | Population Normal (%) [4]: 100% | Population Pyknosed Nuclei (%) [4]: 16.34% and 8.06% | Population Tubulin-Different-Phenotype (%) [4]: 10% and 18.89% | Total Cell Count [4]: 202 and 211 | Population Apoptotic (%) [5]: 33.33% and 37.5% | Population Fragmented Nuclei (%) [5]: 14.56% and 6.01% | Population Healthy Nuclei (%) [5]: 78.54% and 90.56% | Population Hoechst High Intensity Objects (%) [5]: 0% | Population Membrane Permeable-Phenotype (%) [5]: 2.93% and 0.95% | Population Mitochondria Different-Phenotype (%) [5]: 8.29% and 2.37% | Population Mitotic Cells (%) [5]: 66.67% and 62.5% | Population Normal (%) [5]: 100% | Population Pyknosed Nuclei (%) [5]: 6.9% and 3.43% | Population Tubulin-Different-Phenotype (%) [5]: 6.83% and 10.43% | Total Cell Count [5]: 261 and 233 | Population Fragmented Nuclei (%) [6]: 7.11% and 8.56% | Population Healthy Nuclei (%) [6]: 90.05% and 88.74% | Population Hoechst High Intensity Objects (%) [6]: 0% | Population Membrane Permeable-Phenotype (%) [6]: 1.05% and 2.03% | Population Mitochondria Different-Phenotype (%) [6]: 10.53% and 2.54% | Population Mitotic Cells (%) [6]: 100% and 50% | Population Normal (%) [6]: 100% | Population Pyknosed Nuclei (%) [6]: 2.84% and 2.7% | Total Cell Count [6]: 211 and 222
